Laboratory results as given in ChEMBL document CHEMBL1765057, “Pyrazolo[4,3-d]pyrimidine bioisostere of roscovitine: evaluation of a novel selective inhibitor of cyclin-dependent kinases with antiproliferative activity” (J Med Chem, 2011).
Activity calls are given as the source filed them. No cut-off for these calls is given here.

Key:
[1] = biological target: Dual specificity mitogen-activated protein kinase kinase 1 (Homo sapiens) (UniProt Q02750); assay: Inhibition of human recombinant MEK1 at 10 uM
[2] = tested on: RPMI-8226; assay: Cell cycle arrest in human RPMI8226 cells assessed as decrease in S phase cell population after 24 hrs using propidium iodide and BrdU staining by flow cytometry; assay type: functional, cell-based
Summary of the method: (§1)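 Asynchronously growing RPMI-8226 multiple myeloma cells were exposed for 24 h. Cells were double-stained with propidium iodide and BrdU and analysed by flow cytometry for G1, S, G2/M and BrdU-positive fractions. The subG1 population was taken as indicative of apoptosis.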

[3] = tested on: RPMI-8226; assay: Cell cycle arrest in human RPMI8226 cells assessed as accumulation at G2/M phase after 24 hrs using propidium iodide and BrdU staining by flow cytometry; assay type: functional, cell-based; summary of the method: as §1
[4] = biological target: T1, Retinoblastoma-associated protein (Homo sapiens) (UniProt P06400); assay: Inhibition of retinoblastoma protein phosphorylation at Ser249/Thr252, Ser807/811, Ser780, and Ser795 in human MCF7 cells after 24 hrs by immunoblotting; assay type: cell-based
T1 sequence (whole entry): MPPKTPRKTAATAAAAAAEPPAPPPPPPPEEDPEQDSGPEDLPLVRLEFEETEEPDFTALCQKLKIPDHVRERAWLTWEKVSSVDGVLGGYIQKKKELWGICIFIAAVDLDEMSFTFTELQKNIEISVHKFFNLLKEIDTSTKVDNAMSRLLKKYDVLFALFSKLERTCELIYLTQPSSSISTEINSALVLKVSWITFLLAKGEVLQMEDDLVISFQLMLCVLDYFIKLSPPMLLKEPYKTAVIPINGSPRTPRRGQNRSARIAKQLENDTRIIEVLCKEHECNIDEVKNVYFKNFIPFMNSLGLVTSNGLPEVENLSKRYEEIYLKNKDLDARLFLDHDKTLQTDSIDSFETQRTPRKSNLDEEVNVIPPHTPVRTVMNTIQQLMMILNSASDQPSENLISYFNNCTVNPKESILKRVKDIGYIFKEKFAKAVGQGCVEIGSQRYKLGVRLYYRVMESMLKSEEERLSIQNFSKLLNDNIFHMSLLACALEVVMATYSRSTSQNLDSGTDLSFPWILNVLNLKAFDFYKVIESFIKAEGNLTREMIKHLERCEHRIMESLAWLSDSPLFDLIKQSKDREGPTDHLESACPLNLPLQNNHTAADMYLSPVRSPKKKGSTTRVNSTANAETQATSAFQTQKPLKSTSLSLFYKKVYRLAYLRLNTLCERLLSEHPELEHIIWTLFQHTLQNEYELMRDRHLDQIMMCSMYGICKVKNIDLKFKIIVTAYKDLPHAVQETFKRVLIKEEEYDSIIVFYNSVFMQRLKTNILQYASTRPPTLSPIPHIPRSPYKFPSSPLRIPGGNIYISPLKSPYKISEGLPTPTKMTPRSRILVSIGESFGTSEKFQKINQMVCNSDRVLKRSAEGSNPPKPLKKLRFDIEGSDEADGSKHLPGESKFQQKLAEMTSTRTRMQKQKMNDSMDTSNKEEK
Summary of the method: (§2)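 Asynchronous, exponentially growing MCF-7 cells were exposed 24 h to a range of concentrations. Total lysates were made in Laemmli buffer, run on SDS-PAGE and blotted to nitrocellulose. Membranes were probed overnight at 4 °C with specific or phosphospecific antibodies (pRb S249/T252, S780, S795, S807/811), with tubulin as loading control and ECL detection.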

[5] = tested on: U2OS; assay: Reduction of homologous recombination in human DR-U2OS-GFP cells expressing I-SceI nuclease at 5 uM after 56 hrs […] relative to control; assay type: functional
[6] = tested on: HOS; assay: Cytotoxicity against human HOS cells after 72 hrs by fluoroskan ascent microplate reader analysis; assay type: functional, cell-based
Summary of the method: (§3)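 Cells were grown in DMEM with 10% FCS and 4 mM glutamine at 37 °C under CO2, then plated at densities suited to each line. Compounds were added as 3-fold dilutions in triplicate for 72 h.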

[7] = tested on: CCRF-CEM; assay: Cytotoxicity against human CEM cells after 72 hrs by fluoroskan ascent microplate reader analysis; assay type: functional, cell-based; summary of the method: as §3
[8] = tested on: MCF7; assay: Cell cycle arrest in human MCF7 cells assessed as decrease in S phase cell population after 24 hrs using propidium iodide and BrdU staining by flow cytometry; assay type: functional, cell-based
Summary of the method: (§4)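 Subconfluent MCF-7 cells were treated for 24 h at a range of concentrations. They were pulse-labelled with 10 μM BrdU for 30 min at 37 °C, then trypsinized and fixed in ice-cold 70% ethanol. DNA was denatured in 2 M HCl and neutralized with borate. Cells were stained with fluorescein anti-BrdU and with propidium iodide plus RNase A, then analysed by flow cytometry at 488 nm.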

[9] = tested on: RPMI-8226; assay: Cell cycle arrest in human RPMI8226 cells assessed as reduction of actively replicating DNA level at 80 uM after 24 hrs using propidium iodide and BrdU staining by flow cytometry; assay type: functional, cell-based; summary of the method: as §1
[10] = biological target: Glycogen synthase kinase-3 beta (Homo sapiens) (UniProt P49841); assay: Inhibition of human recombinant GSK3B at 10 uM
[11] = biological target: T1, Retinoblastoma-associated protein (Homo sapiens); assay: Inhibition of retinoblastoma protein in human MCF7 cells assessed as reduction of CDK4 level at 2.5 to 40 uM after 24 hrs by immunoblotting; assay type: cell-based; summary of the method: as §2
[12] = biological target: CDK9/cyclin T1 (Homo sapiens) (UniProt O60563+P50750); assay: Inhibition of human recombinant CDK9/cyclin T1 at 10 uM; assay type: protein-complex assay
[13] = tested on: BT-474; assay: Cytotoxicity against human BT474 cells after 72 hrs by fluoroskan ascent microplate reader analysis; assay type: functional, cell-based; settings: BT-474, 72 h; summary of the method: as §3
[14] = tested on: HCT-116; assay: Cytotoxicity against human HCT116 cells after 72 hrs by fluoroskan ascent microplate reader analysis; assay type: functional, cell-based; settings: HCT-116, 72 h; summary of the method: as §3
[15] = tested on: RPMI-8226; assay: Induction of apoptosis in human RPMI8226 cells assessed as induction of caspase7 activation at 20 uM after 24 hrs by immunoblot analysis; assay type: functional, cell-based; settings: in the assay text read “by fluorogenic assay” for “by immunoblot analysis”
Summary of the method: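 RPMI-8226 cells were treated continuously for 24 h and lysed in CHAPS extraction buffer (pH 7.4) on ice, then clarified, with protein equalized by Bradford. Lysates were incubated 1 h with 100 μM Ac-DEVD-AMC in PIPES/DTT buffer (pH 7.3), with 100 μM Ac-DEVD-CHO added for negative controls. Fluorescence was read at 355/460 nm.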

[16] = tested on: A-431; assay: Cytotoxicity against human A431 cells after 72 hrs by fluoroskan ascent microplate reader analysis; assay type: functional, cell-based; settings: A-431, 72 h; summary of the method: as §3
[17] = biological target: Casein kinase II (Homo sapiens) (UniProt P67870+P68400+P19784); assay: Inhibition of human recombinant CK2 at 10 uM; assay type: protein-complex assay
[18] = tested on: RPMI-8226; assay: Induction of apoptosis in human RPMI8226 cells assessed as induction of caspase3 activation at 20 uM after 24 hrs by immunoblot analysis; assay type: functional, cell-based
[19] = biological target: Cyclin-dependent kinase 1/cyclin B1 (Homo sapiens) (UniProt P06493+P14635); settings: at 10 µM
[20] = tested on: RPMI-8226; assay: Cytotoxicity against human RPMI8226 cells after 72 hrs by fluoroskan ascent microplate reader analysis; assay type: functional, cell-based; settings: RPMI-8226, 72 h; summary of the method: as §3
[21] = tested on: MCF7; assay: Cell cycle arrest in human MCF7 cells assessed as reduction of actively replicating DNA level at 80 uM after 24 hrs using propidium iodide and BrdU staining by flow cytometry; assay type: functional, cell-based; summary of the method: as §4

Dual specificity mitogen-activated protein kinase kinase 1 (Homo sapiens), sequence (Q02750 whole entry): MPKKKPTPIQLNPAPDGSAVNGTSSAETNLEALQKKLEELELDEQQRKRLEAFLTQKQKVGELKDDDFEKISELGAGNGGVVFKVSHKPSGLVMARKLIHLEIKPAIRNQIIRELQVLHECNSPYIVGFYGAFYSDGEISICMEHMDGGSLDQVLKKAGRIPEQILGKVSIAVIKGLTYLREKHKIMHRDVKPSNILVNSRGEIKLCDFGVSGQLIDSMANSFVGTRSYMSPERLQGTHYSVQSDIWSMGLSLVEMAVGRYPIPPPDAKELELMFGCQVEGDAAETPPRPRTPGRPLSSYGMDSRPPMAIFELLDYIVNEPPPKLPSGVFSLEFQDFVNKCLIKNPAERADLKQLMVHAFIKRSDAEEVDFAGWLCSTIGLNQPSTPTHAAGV
Glycogen synthase kinase-3 beta (Homo sapiens), sequence (P49841 whole entry, looked up): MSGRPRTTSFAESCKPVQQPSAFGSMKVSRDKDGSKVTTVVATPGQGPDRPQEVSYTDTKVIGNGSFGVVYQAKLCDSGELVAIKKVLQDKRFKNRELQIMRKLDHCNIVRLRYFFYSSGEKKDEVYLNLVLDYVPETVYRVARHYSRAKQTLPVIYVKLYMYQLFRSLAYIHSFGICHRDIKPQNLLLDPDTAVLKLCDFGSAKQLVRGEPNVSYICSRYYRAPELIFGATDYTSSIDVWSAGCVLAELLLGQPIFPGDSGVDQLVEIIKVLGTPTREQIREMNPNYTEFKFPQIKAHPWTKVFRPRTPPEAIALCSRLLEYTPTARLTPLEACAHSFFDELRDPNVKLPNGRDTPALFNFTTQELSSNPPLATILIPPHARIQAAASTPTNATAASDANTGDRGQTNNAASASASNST
Cyclin-dependent kinase 1/cyclin B1 (Homo sapiens), sequence (P06493 whole entry, looked up): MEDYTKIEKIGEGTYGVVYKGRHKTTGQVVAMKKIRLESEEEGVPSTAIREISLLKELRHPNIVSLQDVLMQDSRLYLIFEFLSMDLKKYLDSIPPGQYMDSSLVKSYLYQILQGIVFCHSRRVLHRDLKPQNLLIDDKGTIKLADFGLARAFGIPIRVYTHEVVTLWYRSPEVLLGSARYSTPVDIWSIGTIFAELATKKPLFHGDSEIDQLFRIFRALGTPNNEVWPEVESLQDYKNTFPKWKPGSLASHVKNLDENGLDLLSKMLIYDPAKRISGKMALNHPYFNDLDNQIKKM
Cyclin-dependent kinase 1/cyclin B1 (Homo sapiens), sequence (P14635 whole entry, looked up): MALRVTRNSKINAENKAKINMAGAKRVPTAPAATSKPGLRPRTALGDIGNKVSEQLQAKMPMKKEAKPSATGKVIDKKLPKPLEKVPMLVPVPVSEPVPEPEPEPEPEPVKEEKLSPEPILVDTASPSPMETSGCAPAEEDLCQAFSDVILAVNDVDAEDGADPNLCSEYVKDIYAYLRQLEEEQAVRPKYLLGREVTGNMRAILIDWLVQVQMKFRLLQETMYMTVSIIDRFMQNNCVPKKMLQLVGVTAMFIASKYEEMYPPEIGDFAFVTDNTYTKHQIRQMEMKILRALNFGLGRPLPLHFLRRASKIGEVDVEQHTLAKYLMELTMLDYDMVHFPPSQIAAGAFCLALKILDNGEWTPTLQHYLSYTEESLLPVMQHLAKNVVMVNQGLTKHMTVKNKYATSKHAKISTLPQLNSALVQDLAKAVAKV

For `CC[C@H](CO)Nc1nc(NCc2ccccc2)c2[nH]nc(C(C)C)c2n1`, the inhibition [1] was 58%, the Activity [2] was “Active” and the Activity [3] was “Active”. The inhibition [4] was “Dose-dependent effect”, the inhibition at 5 µM [5] was 66% and the IC50 [6] was 7.5 µM. The IC50 [7] was 3.8 µM, the Activity [8] was “Active” and the Activity [9] was “Active”. For the same molecule, the inhibition [10] was 54%, the inhibition [11] was “Active” and the inhibition [12] was 90%. For the same molecule, the IC50 [13] was 8.5 µM, the IC50 [14] was 11 µM and the Activity [15] was “Active”. For the same molecule, the IC50 [16] was 7.7 µM, the inhibition [17] was 19% and the Activity [18] was “Active”. For the same molecule, the inhibition [19] was 84%, the IC50 [20] was 3.6 µM and the Activity [21] was “Active”.
